# In the M2OR odorant receptor database:
# Columns and labels:
# Conditions in all cases: stereoisomer not certain
# UniProt Q8VGC6 = target: T1, UniProt Q8VGC6
# T1 sequence (whole entry): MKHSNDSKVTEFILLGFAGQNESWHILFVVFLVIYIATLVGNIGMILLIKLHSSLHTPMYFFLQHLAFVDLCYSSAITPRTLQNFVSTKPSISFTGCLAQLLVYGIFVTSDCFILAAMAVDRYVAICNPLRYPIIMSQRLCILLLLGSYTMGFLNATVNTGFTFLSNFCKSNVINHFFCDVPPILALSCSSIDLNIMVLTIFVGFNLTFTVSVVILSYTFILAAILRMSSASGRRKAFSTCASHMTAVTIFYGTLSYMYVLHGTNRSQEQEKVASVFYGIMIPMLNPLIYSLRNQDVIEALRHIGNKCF
# In short: (§1)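 Assay methods differ from source to source, frequently being transient luciferase assays in mammalian cell lines. For each receptor–molecule pair, the label responsive (active) applies when the original authors judged the measured signal statistically different from baseline, and non-responsive (inactive) applies otherwise.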
# UniProt Q8VGD7 = target: T2, UniProt Q8VGD7
# T2 sequence (whole entry): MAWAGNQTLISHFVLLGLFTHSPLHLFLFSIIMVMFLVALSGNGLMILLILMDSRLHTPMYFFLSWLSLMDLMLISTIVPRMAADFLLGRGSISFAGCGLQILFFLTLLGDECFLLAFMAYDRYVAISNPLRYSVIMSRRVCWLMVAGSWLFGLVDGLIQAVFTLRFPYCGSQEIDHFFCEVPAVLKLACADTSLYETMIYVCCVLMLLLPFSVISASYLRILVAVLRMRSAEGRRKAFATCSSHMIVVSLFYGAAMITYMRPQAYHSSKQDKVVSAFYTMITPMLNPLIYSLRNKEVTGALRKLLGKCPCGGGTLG
# In short: as §1
# UniProt Q8VGH1 = target: T3, UniProt Q8VGH1
# T3 sequence (whole entry): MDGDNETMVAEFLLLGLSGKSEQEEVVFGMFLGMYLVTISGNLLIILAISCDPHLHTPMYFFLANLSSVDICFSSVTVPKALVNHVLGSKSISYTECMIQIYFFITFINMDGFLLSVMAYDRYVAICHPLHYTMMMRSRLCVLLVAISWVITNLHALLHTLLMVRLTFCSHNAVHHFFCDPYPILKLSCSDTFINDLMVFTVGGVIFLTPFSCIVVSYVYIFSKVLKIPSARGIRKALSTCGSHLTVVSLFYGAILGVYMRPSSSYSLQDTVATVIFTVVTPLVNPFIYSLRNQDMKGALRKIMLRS
# In short: as §1
# UniProt Q8VGJ1 = target: T4, UniProt Q8VGJ1
# T4 sequence (whole entry): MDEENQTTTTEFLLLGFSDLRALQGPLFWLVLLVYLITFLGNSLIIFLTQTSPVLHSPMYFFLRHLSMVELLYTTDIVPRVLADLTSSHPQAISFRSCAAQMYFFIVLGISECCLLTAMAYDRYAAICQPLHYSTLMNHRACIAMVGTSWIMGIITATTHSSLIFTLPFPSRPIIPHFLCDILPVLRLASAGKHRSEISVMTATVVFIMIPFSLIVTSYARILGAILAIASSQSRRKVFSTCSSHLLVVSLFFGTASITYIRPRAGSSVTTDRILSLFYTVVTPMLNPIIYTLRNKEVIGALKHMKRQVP
# In short: as §1
# UniProt Q8VGJ3 = target: T5, UniProt Q8VGJ3
# T5 sequence (whole entry): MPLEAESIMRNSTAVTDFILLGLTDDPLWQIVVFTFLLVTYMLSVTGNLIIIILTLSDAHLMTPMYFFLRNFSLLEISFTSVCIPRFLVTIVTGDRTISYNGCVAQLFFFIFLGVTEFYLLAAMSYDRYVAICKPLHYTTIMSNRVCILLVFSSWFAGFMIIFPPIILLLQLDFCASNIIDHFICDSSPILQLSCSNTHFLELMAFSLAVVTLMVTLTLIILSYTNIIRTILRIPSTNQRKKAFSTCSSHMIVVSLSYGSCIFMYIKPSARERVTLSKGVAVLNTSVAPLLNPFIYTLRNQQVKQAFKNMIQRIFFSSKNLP
# In short: as §1
# UniProt Q8VGJ5 = target: T6, UniProt Q8VGJ5
# T6 sequence (whole entry): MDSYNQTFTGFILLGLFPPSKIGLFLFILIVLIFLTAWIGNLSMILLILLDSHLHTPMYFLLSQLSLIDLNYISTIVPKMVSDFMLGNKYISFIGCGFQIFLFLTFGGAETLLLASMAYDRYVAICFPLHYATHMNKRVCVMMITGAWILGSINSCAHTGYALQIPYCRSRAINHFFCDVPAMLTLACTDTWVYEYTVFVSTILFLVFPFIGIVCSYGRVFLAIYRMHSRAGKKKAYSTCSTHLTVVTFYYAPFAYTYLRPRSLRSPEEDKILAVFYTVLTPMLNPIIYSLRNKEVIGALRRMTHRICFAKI
# In short: as §1
# UniProt Q8VGL0 = target: T7, UniProt Q8VGL0
# T7 sequence (whole entry): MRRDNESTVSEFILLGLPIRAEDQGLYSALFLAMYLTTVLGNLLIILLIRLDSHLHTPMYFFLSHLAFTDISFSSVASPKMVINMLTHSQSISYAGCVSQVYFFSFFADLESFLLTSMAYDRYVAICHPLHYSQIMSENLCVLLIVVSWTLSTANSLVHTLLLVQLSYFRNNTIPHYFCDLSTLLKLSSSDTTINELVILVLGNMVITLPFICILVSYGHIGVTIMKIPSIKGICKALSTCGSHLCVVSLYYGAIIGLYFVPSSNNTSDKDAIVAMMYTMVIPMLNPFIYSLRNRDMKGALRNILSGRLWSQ
# In short: as §1
# UniProt Q8VGL7 = target: T8, UniProt Q8VGL7
# T8 sequence (whole entry): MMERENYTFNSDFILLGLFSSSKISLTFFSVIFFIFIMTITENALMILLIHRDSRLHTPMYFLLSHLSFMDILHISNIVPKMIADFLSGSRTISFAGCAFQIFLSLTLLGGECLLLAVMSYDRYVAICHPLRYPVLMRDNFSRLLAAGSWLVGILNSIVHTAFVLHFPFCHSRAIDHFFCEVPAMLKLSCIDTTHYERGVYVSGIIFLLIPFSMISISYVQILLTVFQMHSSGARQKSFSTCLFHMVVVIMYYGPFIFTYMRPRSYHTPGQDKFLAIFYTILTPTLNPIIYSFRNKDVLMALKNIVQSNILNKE
# In short: as §1
# UniProt Q8VGM2 = target: T9, UniProt Q8VGM2
# T9 sequence (whole entry): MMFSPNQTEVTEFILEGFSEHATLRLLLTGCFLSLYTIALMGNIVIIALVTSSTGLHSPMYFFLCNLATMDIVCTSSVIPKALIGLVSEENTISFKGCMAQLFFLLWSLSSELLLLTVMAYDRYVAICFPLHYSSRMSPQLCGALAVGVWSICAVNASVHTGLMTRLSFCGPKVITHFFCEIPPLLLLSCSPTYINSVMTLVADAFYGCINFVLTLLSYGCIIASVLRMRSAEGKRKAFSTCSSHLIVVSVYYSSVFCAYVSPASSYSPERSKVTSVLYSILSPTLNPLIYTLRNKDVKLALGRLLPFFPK
# In short: as §1
# UniProt Q8VGP6 = target: T10, UniProt Q8VGP6
# T10 sequence (whole entry): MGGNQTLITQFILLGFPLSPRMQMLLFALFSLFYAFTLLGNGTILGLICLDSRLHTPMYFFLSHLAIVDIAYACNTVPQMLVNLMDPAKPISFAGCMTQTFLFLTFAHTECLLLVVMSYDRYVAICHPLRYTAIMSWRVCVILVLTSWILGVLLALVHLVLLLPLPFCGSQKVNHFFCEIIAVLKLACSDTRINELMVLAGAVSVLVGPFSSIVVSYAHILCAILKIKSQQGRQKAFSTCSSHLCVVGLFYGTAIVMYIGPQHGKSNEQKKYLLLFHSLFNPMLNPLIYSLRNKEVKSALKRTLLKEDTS
# In short: as §1
# UniProt Q8VGQ3 = target: T11, UniProt Q8VGQ3
# T11 sequence (whole entry): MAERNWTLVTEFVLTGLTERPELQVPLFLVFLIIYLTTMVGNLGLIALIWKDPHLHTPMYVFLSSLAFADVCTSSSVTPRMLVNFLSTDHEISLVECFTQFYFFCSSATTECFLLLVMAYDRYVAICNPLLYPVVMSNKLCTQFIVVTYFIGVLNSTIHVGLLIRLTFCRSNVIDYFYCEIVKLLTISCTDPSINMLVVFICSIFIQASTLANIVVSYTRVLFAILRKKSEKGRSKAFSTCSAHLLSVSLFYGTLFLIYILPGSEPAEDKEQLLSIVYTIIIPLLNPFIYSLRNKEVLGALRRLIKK
# In short: as §1
# UniProt Q8VGT4 = target: T12, UniProt Q8VGT4
# T12 sequence (whole entry): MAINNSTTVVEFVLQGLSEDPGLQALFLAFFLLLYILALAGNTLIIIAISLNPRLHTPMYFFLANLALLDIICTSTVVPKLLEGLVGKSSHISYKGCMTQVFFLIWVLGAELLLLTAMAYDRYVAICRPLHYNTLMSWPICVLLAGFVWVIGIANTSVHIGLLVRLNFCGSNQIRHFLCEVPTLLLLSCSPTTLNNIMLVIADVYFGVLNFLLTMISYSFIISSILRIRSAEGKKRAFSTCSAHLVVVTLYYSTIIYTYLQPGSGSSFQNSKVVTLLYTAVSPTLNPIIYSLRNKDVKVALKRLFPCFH
# In short: as §1
# UniProt Q8VGU3 = target: T13, UniProt Q8VGU3
# T13 sequence (whole entry): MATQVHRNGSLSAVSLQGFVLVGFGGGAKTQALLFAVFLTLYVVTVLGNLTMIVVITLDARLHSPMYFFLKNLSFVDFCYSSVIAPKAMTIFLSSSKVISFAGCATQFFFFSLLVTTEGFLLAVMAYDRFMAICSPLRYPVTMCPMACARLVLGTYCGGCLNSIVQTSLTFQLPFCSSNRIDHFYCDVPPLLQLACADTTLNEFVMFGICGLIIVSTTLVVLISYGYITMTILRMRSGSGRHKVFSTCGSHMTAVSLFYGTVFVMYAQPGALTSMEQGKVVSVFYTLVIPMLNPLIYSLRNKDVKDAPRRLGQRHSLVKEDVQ
# In short: as §1
# UniProt Q8VGV1 = target: T14, UniProt Q8VGV1
# T14 sequence (whole entry): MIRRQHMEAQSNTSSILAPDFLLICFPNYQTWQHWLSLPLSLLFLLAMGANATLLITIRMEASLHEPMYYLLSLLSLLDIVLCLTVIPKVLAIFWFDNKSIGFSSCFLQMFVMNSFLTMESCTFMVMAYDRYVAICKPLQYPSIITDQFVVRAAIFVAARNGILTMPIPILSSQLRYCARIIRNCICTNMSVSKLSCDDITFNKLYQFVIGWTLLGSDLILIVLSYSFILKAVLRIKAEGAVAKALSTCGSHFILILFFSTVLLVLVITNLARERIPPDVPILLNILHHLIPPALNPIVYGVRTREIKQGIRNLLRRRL
# In short: as §1
# UniProt Q8VGV7 = target: T15, UniProt Q8VGV7
# T15 sequence (whole entry): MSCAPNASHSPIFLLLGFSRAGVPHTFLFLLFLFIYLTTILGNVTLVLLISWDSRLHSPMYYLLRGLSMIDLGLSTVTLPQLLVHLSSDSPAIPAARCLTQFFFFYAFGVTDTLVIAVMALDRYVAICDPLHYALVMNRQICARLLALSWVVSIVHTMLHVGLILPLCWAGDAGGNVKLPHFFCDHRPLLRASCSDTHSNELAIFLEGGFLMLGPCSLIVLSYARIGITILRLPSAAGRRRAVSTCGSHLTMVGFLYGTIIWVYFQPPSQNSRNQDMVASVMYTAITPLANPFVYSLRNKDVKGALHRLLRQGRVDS
# In short: as §1
# UniProt Q8VGX3 = target: T16, UniProt Q8VGX3
# T16 sequence (whole entry): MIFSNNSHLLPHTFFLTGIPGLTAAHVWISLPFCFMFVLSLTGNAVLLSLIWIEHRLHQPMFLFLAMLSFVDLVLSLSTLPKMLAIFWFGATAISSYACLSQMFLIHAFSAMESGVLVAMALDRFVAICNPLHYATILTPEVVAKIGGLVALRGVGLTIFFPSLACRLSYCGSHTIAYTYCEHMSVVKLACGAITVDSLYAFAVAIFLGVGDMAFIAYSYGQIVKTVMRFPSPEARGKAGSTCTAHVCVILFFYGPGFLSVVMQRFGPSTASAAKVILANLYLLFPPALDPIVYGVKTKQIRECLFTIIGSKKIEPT
# In short: as §1
# UniProt Q8VGX5 = target: T17, UniProt Q8VGX5
# T17 sequence (whole entry): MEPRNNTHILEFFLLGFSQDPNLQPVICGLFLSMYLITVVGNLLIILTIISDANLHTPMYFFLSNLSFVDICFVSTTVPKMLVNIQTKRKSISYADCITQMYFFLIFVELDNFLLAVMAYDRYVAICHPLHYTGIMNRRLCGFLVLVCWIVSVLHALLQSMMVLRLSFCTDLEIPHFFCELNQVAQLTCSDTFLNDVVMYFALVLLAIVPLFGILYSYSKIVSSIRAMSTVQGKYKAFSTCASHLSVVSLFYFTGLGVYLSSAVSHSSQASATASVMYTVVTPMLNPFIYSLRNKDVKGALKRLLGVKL
# In short: as §1
# UniProt Q8VGW5 = target: T18, UniProt Q8VGW5
# T18 sequence (whole entry): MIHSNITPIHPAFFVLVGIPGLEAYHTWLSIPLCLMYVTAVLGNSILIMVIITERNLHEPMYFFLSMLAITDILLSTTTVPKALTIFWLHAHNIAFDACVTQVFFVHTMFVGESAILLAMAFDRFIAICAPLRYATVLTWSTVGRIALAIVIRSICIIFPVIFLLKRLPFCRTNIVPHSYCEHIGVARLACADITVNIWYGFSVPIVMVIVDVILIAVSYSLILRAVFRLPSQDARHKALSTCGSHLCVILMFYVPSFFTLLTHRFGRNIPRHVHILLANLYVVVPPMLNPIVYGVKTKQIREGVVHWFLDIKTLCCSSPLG
# In short: as §1
SMILES,odorant receptor agonist call (UniProt Q8VGC6),odorant receptor agonist call (UniProt Q8VGD7),odorant receptor agonist call (UniProt Q8VGH1),odorant receptor agonist call (UniProt Q8VGJ1),odorant receptor agonist call (UniProt Q8VGJ3),odorant receptor agonist call (UniProt Q8VGJ5),odorant receptor agonist call (UniProt Q8VGL0),odorant receptor agonist call (UniProt Q8VGL7),odorant receptor agonist call (UniProt Q8VGM2),odorant receptor agonist call (UniProt Q8VGP6),odorant receptor agonist call (UniProt Q8VGQ3),odorant receptor agonist call (UniProt Q8VGT4),odorant receptor agonist call (UniProt Q8VGU3),odorant receptor agonist call (UniProt Q8VGV1),odorant receptor agonist call (UniProt Q8VGV7),odorant receptor agonist call (UniProt Q8VGX3),odorant receptor agonist call (UniProt Q8VGX5),odorant receptor agonist call (UniProt Q8VGW5)
CC(=O)Oc1ccccc1,active,inactive,inactive,inactive,inactive,inactive,inactive,inactive,inactive,inactive,inactive,inactive,inactive,inactive,inactive,inactive,active,
O=C([O-])CCCCCCCC(=O)[O-].[H+].[H+],inactive,,,,inactive,,inactive,,,,,,inactive,,inactive,inactive,inactive,inactive
CC(C)=CCCC(C)=CCO,active,inactive,inactive,inactive,inactive,inactive,inactive,inactive,inactive,inactive,inactive,inactive,inactive,inactive,inactive,inactive,active,
